Laboratory results from ChEMBL document CHEMBL5149984, “Discovery of HN37 as a Potent and Chemically Stable Antiepileptic Drug Candidate” (J Med Chem, 2021).

How the values were obtained:
[1] = target: Potassium voltage-gated channel subfamily KQT member 2 (Rattus norvegicus) (UniProt O88943); experiment: Agonist activity at rat Kv7.2 channel expressed in CHO cells assessed as amplitude change of outward current at 10 uM by whole cell patch clamp based electrophysiological method; conditions: filed as agonist
Potassium voltage-gated channel subfamily KQT member 2 (Rattus norvegicus), sequence (O88943 whole entry, the tested form may be a part): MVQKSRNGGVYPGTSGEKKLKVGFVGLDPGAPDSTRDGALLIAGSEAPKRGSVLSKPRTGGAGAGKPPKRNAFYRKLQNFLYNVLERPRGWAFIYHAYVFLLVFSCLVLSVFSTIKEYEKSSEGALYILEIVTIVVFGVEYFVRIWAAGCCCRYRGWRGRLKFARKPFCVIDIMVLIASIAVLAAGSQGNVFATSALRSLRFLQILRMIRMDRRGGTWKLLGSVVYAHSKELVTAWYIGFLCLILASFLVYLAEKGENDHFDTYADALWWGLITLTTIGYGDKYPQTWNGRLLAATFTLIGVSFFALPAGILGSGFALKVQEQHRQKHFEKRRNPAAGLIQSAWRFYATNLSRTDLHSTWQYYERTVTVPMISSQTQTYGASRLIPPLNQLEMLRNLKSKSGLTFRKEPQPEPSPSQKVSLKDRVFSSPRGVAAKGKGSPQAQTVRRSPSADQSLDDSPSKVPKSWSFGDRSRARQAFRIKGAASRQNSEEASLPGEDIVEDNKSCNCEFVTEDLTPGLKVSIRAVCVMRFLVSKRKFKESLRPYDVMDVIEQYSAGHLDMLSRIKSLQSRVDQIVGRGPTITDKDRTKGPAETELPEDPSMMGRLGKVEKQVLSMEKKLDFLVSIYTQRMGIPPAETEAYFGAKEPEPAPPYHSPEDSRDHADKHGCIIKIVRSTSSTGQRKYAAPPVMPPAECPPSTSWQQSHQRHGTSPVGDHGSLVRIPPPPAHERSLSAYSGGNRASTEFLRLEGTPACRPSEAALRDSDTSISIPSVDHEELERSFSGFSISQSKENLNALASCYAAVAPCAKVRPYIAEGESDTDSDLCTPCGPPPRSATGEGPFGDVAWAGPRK
Procedure, shortened: (§1)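 Rat KCNQ2 cotransfected with EGFP plasmid by Lipofectamine 3000 into CHO cells (DMEM/F12, 10% FBS; split 24 h before transfection). Whole-cell recording at room temperature. Pipette: 145 mM KCl, 1 mM MgCl2, 5 mM EGTA, 10 mM HEPES, 5 mM MgATP, pH 7.3. Bath, constantly perfused: 140 mM NaCl, 5 mM KCl, 2 mM CaCl2, 1.5 mM MgCl2, 10 mM glucose, 10 mM HEPES, pH 7.4. Signals filtered at 1 kHz. Compound at 10 μM. I/I0 is outward current amplitude with over without compound. ΔV1/2 is the shift in V1/2 from Boltzmann fits of activation curves. Mean ± SEM.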

[2] = target: Potassium voltage-gated channel subfamily KQT member 2 (Rattus norvegicus) (UniProt O88943); experiment: Agonist activity at rat Kv7.2 channel expressed in CHO cells assessed as shift of half voltage of maximal activation at 10 uM by whole cell patch clamp based electrophysiological method; conditions: filed as agonist; procedure, shortened: as §1
Mus musculus [3] = experiment: Anticonvulsant activity in pentylenetetrazol induced Kunming mouse model of seizure at 30 mg/kg, po after 1 hr; assay type: functional
Procedure, shortened: (§2)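 sc-PTZ test in male KM mice. Compound suspended in 0.5% CMC-Na and given orally 1 h before PTZ (freshly dissolved in normal saline, 100 mg/kg). Protection against clonic seizures scored; ED50 by nonlinear regression.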

Mus musculus [4] = experiment: Anticonvulsant activity in MES induced Kunming mouse model of seizure at 30 mg/kg, po after 1 hr; assay type: functional
Procedure, shortened: (§3)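 MES test in male KM mice. Compounds freshly suspended in 0.5% CMC-Na and given by gavage at 20 mL/kg; 160 V stimulus through ear clips. Protection scored as absence of hindlimb tonic extension; time course at 0.25, 0.5, 1 and 2 h, otherwise tested at 1 h. ED50 from dose−response by nonlinear regression; Fisher's exact test versus vehicle.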

Mus musculus [5] = species on record: Mus musculus; experiment: Anticonvulsant activity in Kunming mouse assessed as reduction in MES-induced seizure after 1 hr; assay type: functional; procedure, shortened: as §3
Mus musculus [6] = species on record: Mus musculus; experiment: Anticonvulsant activity in C57BL/6 mouse 6 Hz seizure model at 32 mA measured after 1 hr; assay type: functional
Mus musculus [7] = species on record: Mus musculus; experiment: Anticonvulsant activity in Kunming mouse assessed as reduction in Sc-PTZ induced seizure after 1 hr; assay type: functional; procedure, shortened: as §2
[8] = Neurotoxicity in po dosed Kunming mouse assessed as motor impairment after 1 hr by rotarod test; assay type: toxicity, organism-based; conditions: in vivo, po, 1 h
Procedure, shortened: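 Male KM mice dosed intragastrically with compound freshly suspended in 0.5% CMC-Na. Rotarod performance scored 1 h after dosing as the fraction of animals showing motor impairment. Fisher's exact test versus vehicle; TD50 from nonlinear dose−response fit.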

Mus musculus [9] = species on record: Mus musculus; experiment: Anticonvulsant activity in C57BL/6 mouse 6 Hz seizure model at 44 mA measured after 1 hr; assay type: functional

| Structure (SMILES) | Activity [1] | Activity [2] [mV] | also measured |
| --- | --- | --- | --- |
| C#CCN(Cc1ccc(F)cc1)c1c(C)cc(NC(=O)OC)cc1C | 0.72 | 13.5 |  |
| C#CCN(Cc1ccc(F)cc1)c1ccc(NC(=O)OC)cc1C#N | 1.94 | -9.62 |  |
| C#CCN(Cc1ccc(F)cc1)c1ccc(NC(=O)OCC2COC(C)(C)O2)cc1 (stereo not drawn) | 2.11 | -3.95 |  |
| C#CCN(Cc1ccccc1Cl)c1ccc(NC(=O)OC)cc1 | 2.29 | -16.5 |  |
| C#CCN(Cc1ccc(F)cc1)c1ccc(NC(=O)OCC)c(N)c1 | 1.53 | -47.9 |  |
| C#CCN(Cc1ccc(F)c(C(F)(F)F)c1)c1ccc(NC(=O)OC)cc1 | 1.33 | -15.6 |  |
| C#CCN(Cc1ccc(F)cc1)c1ccc(NC(=O)OCc2ccccc2)cc1 | 2.09 | -11.5 |  |
| C#CCN(Cc1ccc(F)cc1)c1ccc(NC(=O)OC)cc1F | 1.39 | -9.06 |  |
| C#CCN(Cc1ccc(F)cc1)c1ccc(NC(C)=O)cc1 | 1.8 | -6.09 |  |
| C#CCN(Cc1ccc(F)cc1)c1ccc(NC(=O)OC)c(OC(F)(F)F)c1 | 1.24 | -13.2 |  |
| C#CCN(Cc1ccc(C)cc1)c1ccc(NC(=O)OC)cc1 | 1.05 | -5.77 |  |
| C#CCN(Cc1ccc(F)cc1)c1ccc(NC(=O)OC(C)(C)C)cc1 | 1.05 | -19.4 |  |
| C#CCN(Cc1ccc(F)cc1)c1ccc(NC(=O)OC)cc1 | 3.27 | -24.2 | Activity (Mus musculus [3]): 60%; Activity (Mus musculus [4]): 50% |
| C#CCN(Cc1ccc(Br)cc1)c1ccc(NC(=O)OC)cc1 | 3.75 | -25.1 |  |
| C#CCN(Cc1ccc(F)cc1)c1ccc(NC(=O)OC)c(F)c1 | 2.09 | -22 |  |
| C#CCN(Cc1cccc(F)c1)c1ccc(NC(=O)OC)cc1 | 2.33 | -21.1 |  |
| C#CCN(Cc1ccc(F)cc1)c1ccc(NC(=O)OC)c(C)c1 | 4.8 | -23.3 |  |

| Structure (SMILES) | Activity [1] | Activity [2] [mV] | also measured |
| --- | --- | --- | --- |
| C#CCN(Cc1cccc(OC)c1)c1ccc(NC(=O)OC)cc1 | 2.72 | -12.5 |  |
| CC1(C)O[C@@H]2[C@@H](CO[C@@]3(COS(N)(=O)=O)OC(C)(C)O[C@@H]23)O1 [TOPIRAMATE] |  |  | ED50 (Mus musculus [5]): 35.5 mg/kg; ED50 (Mus musculus [6]): > 500 mg/kg; ED50 (Mus musculus [7]): > 200 mg/kg; Activity [8]: 379.2 mg/kg; ED50 (Mus musculus [9]): > 500 mg/kg |
| C#CCN(Cc1ccc(F)cc1)c1ccc(NC(=O)OC)c(C#N)c1 | 0.52 | -5.1 |  |
| C#CCN(Cc1ccc(F)cc1)c1ccc(F)c(NC(=O)OC)c1 | 2.75 | -18.7 |  |
| C#CCN(Cc1ccccc1F)c1ccc(NC(=O)OC)cc1 | 2.31 | -7.6 |  |
| C#CCN(Cc1ccc(F)cc1)c1ccc(NC(=O)OC)cc1C | 1.4 | -3.42 |  |
| C#CCN(Cc1ccc(F)c(F)c1)c1ccc(NC(=O)OC)cc1 | 2.52 | -14.9 |  |
| C#CCN(Cc1ccc(F)cc1)c1ccc(NC(=O)OCC=C)cc1 | 1.01 | -14.5 |  |
| C#CCN(Cc1ccc(F)cc1)c1ccc(NC(=O)OCC)cc1 | 1.99 | -7.26 |  |
| C#CCN(Cc1ccc(F)cc1)c1ccccc1NC(=O)OC | 0.95 |  |  |
| C#CCN(Cc1ccc(F)cc1)c1ccc(NC(=O)OC)cc1Cl | 1.19 | -2.06 |  |
| CC[C@H](C(N)=O)N1CCCC1=O [LEVITIRACETAM] |  |  | ED50 (Mus musculus [5]): > 500 mg/kg; ED50 (Mus musculus [6]): 41.5 mg/kg; ED50 (Mus musculus [7]): > 500 mg/kg; Activity [8]: > 500 mg/kg; ED50 (Mus musculus [9]): 376 mg/kg |
| C#CCN(Cc1ccc(F)cc1)c1cccc(NC(=O)OC)c1 | 1.65 | 3.6 |  |
| C#CCN(Cc1ccc(F)cc1)c1ccc(NC(=O)OC)c(C(F)(F)F)c1 | 1.42 | -10.4 |  |
| C#CCN(Cc1ccc(F)cc1)c1ccc(NC(=O)OC)c(Cl)c1 | 1.09 | -7.06 |  |
| C#CCN(Cc1ccc(F)cc1)c1ccc(NC(=O)OCC(C)C)cc1 | 1.23 | -14.3 |  |
